Most compounds without a hit are left out; they make up all but 4.1% or so of the library.
FLuc inhib CS – firefly luciferase enzyme inhibitors, primary screen, artefact control for luciferase-based inhibitor screens, biochemical, luminescence, ATPLite | 10 min | inhibition, % at 10 µM | 200,000 tested, 1.5% active | AID 1006, 2008;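 active = inhibition above about 50% when tested at 10 µM, limit read from the data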
Target sequence (P08659 whole entry, looked up): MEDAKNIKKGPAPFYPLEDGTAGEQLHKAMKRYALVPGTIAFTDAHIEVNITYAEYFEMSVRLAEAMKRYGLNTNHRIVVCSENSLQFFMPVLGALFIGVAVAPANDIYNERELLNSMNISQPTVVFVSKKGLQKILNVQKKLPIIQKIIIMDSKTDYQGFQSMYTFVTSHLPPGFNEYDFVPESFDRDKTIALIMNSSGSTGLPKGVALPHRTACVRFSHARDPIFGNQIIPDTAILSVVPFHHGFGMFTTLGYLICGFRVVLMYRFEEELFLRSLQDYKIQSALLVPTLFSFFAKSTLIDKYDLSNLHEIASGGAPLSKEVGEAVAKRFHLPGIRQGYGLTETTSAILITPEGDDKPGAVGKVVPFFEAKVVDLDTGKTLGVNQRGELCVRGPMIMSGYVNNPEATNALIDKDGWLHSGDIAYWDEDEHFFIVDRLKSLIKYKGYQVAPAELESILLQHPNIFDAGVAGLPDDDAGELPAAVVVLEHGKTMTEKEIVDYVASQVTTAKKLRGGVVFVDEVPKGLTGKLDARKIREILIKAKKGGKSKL
STAT1 activator – STAT1 signaling activators, primary screen, cell-based, HTS, luciferase reporter; AID 932, 2007; 200,000 tested, 2.6% active; NIH 3T3 STAT1-luciferase reporter, IFN-gamma, luminescence; 100% = IFN-gamma alone, no compound; activation (% of control), % at 5.5 µM;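 active = activation above the screen-wide mean activation plus 3 SD, cut at about 130% in these data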;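 note: raw ratio to IFN-gamma control signal so 100% means no change and 0% no light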
NF-kB neuron act – activators of NF-kB expression in neurons, primary screen, cell-based, HTS. human neuronal cells, NF-kB reporter expression; active compounds read high. fold change at 12.5 µM. 190,000 tested, 1.6% active. AID 1239, 2008; in the data active = fold change above about 3.3
APP 5'UTR act – activators of APP 5'UTR luciferase reporter, primary screen, SH-SY5Y cells. activation, % at 2 µM. 190,000 tested, 1% active. SH-SY5Y APP 5'UTR luciferase reporter, luminescence; zero percent = DMSO vehicle wells;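 active = activation above a set limit, based on mean plus 3 SD of controls, cut at about 140% in these data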
FLuc act counter – FLuc activators, initial screening, artefact control for FLuc-dependent activation tests, biochemical, ATPlite luminescence; Luciferin 4-monooxygenase (Photinus pyralis), P08659; ATPlite luciferase biochemical, 10 min; 0 = ATP-free wells, 1 = DMSO control; activation factor at 10 µM; 200,000 tested, under 10 active; AID 1027, 2008;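 active = luciferase activation factor, scaled between plate controls, of at least 2 with compound at 10 µM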
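Assay system: Luciferase/luciferin reagent mix; Medium: PBS as buffer for the ATP substrate; Dosing: test compounds dosed from 2 mM stocks in 100% DMSO; Times: 10 min, room temperature; Signal: luminescence from luciferase reaction; Read-out: luciferase activation; Controls: No-ATP low control, compound-free enzyme-plus-ATP high control.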
* hit, by the source's call; nt = not tested or not shown.

SMILES	FLuc inhib CS	STAT1 activator	NF-kB neuron act	APP 5'UTR act	FLuc act counter
COc1ccccc1NC(=O)c1oc2ccc(C)cc2c1C	22	129*	2.5	2	0.8
Cc1nn(Cc2ccccc2)c(Cl)c1C(=O)NCCc1ccccc1	13	149*	4.3*	91	0.9
Fc1ccc(-c2cnc(-c3cccs3)o2)cc1	35	142*	1.8	70	0.7
COc1ccc2c(c1)Cc1sc(NC(=O)c3cccs3)nc1-2	10	149*	1.6	115	0.9
COc1cnc(SCc2c(Cl)cccc2Cl)nc1Cl	-2	95	1.4	-2	1
Clc1ccc(Br)cc1-c1nc(-c2ccncc2)no1	-1	137*	1.2	4	1
COc1ccc(/C=N/Nc2ncccc2[N+](=O)[O-])c(OC)c1	63*	47	7.9*	137*	0.4
CC(C)OC(=O)CSc1nc2c(cc1C#N)CCCCC2	-1	106	1.4	93	1
Cc1csc(=N)n1-c1ccc(Cl)cc1	11	137*	2.1	35	0.9
Cc1ccc(-c2nc3n(n2)Cc2ccccc2-3)cc1	92*	78	4.2*	197*	0.1
CCCNC(=O)COC(=O)c1ccccc1OCC(=O)Nc1ccc(Br)cc1	-1	102	1	12	1
NNc1nc2c(F)cccc2s1	-3	146*	1.2	142*	1
CCOc1ccc(C(=O)Nc2cccc(C(=O)O)c2)cc1Cl	79*	34	6.2*	76	0.2
CCCCNS(=O)(=O)c1ccc(NC(=O)c2c(-c3ccccc3Cl)noc2C)cc1	-5	100	0.74	-11	1
CC(C)(C)c1ccc(S(=O)(=O)N2CCN(c3ncccn3)CC2)cc1	-11	101	1	7	1.1
CN(C)/C=N/c1sc2c(c1C#N)CCCC2	8	113	1.1	8	0.9
Cc1ccccc1NC(NC(=O)c1cccs1)C(Cl)(Cl)Cl (stereo not drawn)	-4	92	0.87	-12	1
COc1cc(/C=C(/C(=O)c2cccs2)c2nc3ccccc3[nH]2)ccc1O	35	96	4.5*	43	0.6
CCC(C)(C(=O)NC1CCCCC1)N(Cc1ccco1)C(=O)Cc1cccs1 (stereo not drawn)	-3	98	1.2	15	1
Cc1cc(C)n2nc(SCC(=O)c3cc(C)n(CC4CCCO4)c3C)nc2n1 (stereo not drawn)	6	79	1.5	-30	0.9
c1ccc2[nH]c3cc4ncnc4cc3nc2c1	1	115	1.1	0	1
Oc1ccccc1-c1cc(-c2ccc3c(c2)OCCO3)n[nH]1	66*	111	8.9*	211*	0.3
COc1ccc(C2C(C(=O)Nc3ccc(OC)c(OC)c3)c3ccccc3C(=O)N2C)cc1 (stereo not drawn)	-3	106	1.1	12	1
O=C1C2C3C=CC(C4CC34)C2C(=O)N1/N=C/c1c[nH]c2ccccc12 (stereo not drawn)	78*	133*	1.4	62	0.2
CCOC(=O)C1CCCN(C(=O)COC(=O)c2ccc(C#N)cc2)C1 (stereo not drawn)	0	90	1	-12	1
SMILES	FLuc inhib CS	STAT1 activator	NF-kB neuron act	APP 5'UTR act	FLuc act counter
CCCc1c(C)c2ccc(OCC(C)=O)cc2oc1=O	4	131*	2	40	1
CCn1c(C2CCN(Cc3ccccc3)CC2)n[nH]c1=S	-6	99	1	154*	1.1
Cc1ccc(OCc2nnc(SCC(=O)c3cccc([N+](=O)[O-])c3)n2C)cc1	0	94	1.6	11	1
CC(C)(C)c1ccc(C(=O)Nc2ccccc2Cl)cc1	59*	115	4.8*	201*	0.4
O=C(NCc1ccc(/C=c2\sc3n(c2=O)CCN=3)o1)C(=O)Nc1ccccc1	5	102	1.3	16	0.9
C(=N\Nc1nc2ccccc2[nH]1)/c1ccccn1	96*	13	0.9	72	0
N/C(=N\OC(=O)c1ccco1)c1cccc([N+](=O)[O-])c1	39	128	1.4	38	0.6
Cc1ccc(C(=O)Nc2ccc3c(c2)CCC3)cc1	90*	40	6.4*	154*	0.1
Cc1ccc(C(=O)Nc2ccc3c(c2)OCO3)cc1	88*	82	4.9*	142*	0.1
COc1cccc(CNc2ccc3c(c2)CCC3)c1	4	103	1.2	32	1
Cc1ccc(NC(=O)c2ccc(OC(=O)COc3ccc(Cl)c(C)c3)cc2)cc1	8	140*	1.9	132	0.9
CCCCn1c(-c2ccco2)nc2ccccc2c1=O	-1	109	1	-11	1
COc1ccc(/C(N)=N/OC(=O)c2ccc3c(c2)OCO3)cc1	69*	113	2.9	60	0.3
CCN(CC)c1ccc(C(=O)OCC(=O)Nc2sccc2C#N)cc1	1	123	2.1	45	1
Nc1nc(CSc2ccccn2)nc(Nc2ccccc2)n1	3	148*	4.7*	134	1
Cc1cc(C(=O)CSc2nc3ccccc3o2)c(C)n1CC1CCCO1 (stereo not drawn)	22	142*	0.78	47	0.8
Nc1ccc2nc(N3CCOCC3)sc2c1	11	122	1	53	0.9
O=C(CSc1ccc2c(c1)OCCO2)NCc1ccccc1	-4	96	1.3	6	1
CCOC(=S)N/C(=N\S(=O)(=O)c1ccccc1)c1ccccc1	-5	101	1.2	-3	1
O=C(c1ccco1)N1CCN(c2ccc(Cl)cc2)CC1	4	134*	2.8	67	1
CC(C)C(=O)Nc1cccc(-c2csc(-c3ccccc3)n2)c1	0	117	1.2	37	1
COc1ccc(CCNc2nnc(Sc3nnnn3-c3ccccc3)s2)cc1OC	-6	93	3.7*	-94	1.1
Cc1ccc(NC2=C(CC(=O)O)C(c3ccccc3)N(c3ccc(C)cc3)C2=O)cc1 (stereo not drawn)	-5	101	1.4	19	1.1
CCN=C1S/C(=C\c2sccc2C)C(=O)N1CC	4	130*	1.6	41	1
C/C(=C\C(=O)c1ccc(C)o1)Nc1ccc2c(c1)OCO2	52*	106	1.5	91	0.5
N#C/C(=C\c1ccccn1)c1nc2ccccc2s1	68*	112	1.5	3	0.3
C/C(=C\c1ccccc1)C(=O)NCCc1ccccc1	34	105	4.5*	177*	0.7
CCCC(C)C(=O)Nc1ccc(S(=O)(=O)Nc2nccs2)cc1 (stereo not drawn)	-4	103	1.3	-6	1
Cc1ccc(/C=C/c2nc3ccccc3s2)s1	91*	60	2.5	99	0.1
OCC(O)/C=N/Nc1nc2ccccc2s1 (stereo not drawn)	-2	115	1.2	17	1

Screening data (PubChem)
